# Results reported in ChEMBL document CHEMBL4622968, “Discovery of [1,2,4]triazolo[4,3-a]pyridines as potent Smoothened inhibitors targeting the Hedgehog pathway with improved antitumor activity in vivo” (Bioorg Med Chem, 2020).
# Active and inactive are the calls of the source. No cut-off for these calls is given here.
# How the values were obtained:
# [1] = test system: MDA-MB-468; test: Induction of cell cycle arrest in human MDA-MB-468 cells assessed as cell accumulation at G2/M phase at 14 uM incubated for 48 hrs by propidium iodide staining-based flow cytometric analysis (reference value: 26.66 %); format: functional
# How it was run: (§1)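 Cells were seeded at 1.2×10^5 per well and treated for 48 h (MDA-MB-468: 14, 28, 56 μM). Cells were fixed in 75% ethanol at −20 °C overnight, stained with PI and analysed by flow cytometry. Mean ± S.D. of three independent experiments versus DMSO.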
# [2] = Acute toxicity in Kunming mouse assessed as mortality at 4552 mg/kg, ig observed for 14 days relative to control; format: organism-based; details: in vivo, po, read-out: Activity
# How it was run: (§2)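 Kunming mice, groups of 5 female and 5 male per dose, dosed once by gavage at graded doses; mortality recorded over 14 days as dead/treated and percent. LD50 derived by improved Karber's method: LD50 = lg^-1[xm − i(ΣP − 0.5)], xm log of maximal dose, i log ratio of neighbouring doses; 95% confidence intervals given.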
# [3] = test system: MDA-MB-468; test: Induction of cell cycle arrest in human MDA-MB-468 cells assessed as cell accumulation at S phase at 14 uM incubated for 48 hrs by propidium iodide staining-based flow cytometric analysis (reference value: 34.20 %); format: functional; how it was run: as §1
# [4] = test system: MDA-MB-468; test: Induction of apoptosis in human MDA-MB-468 cells assessed as necrotic cells at 14 uM incubated for 48 hrs by annexin-V-FITC staining based flow cytometric method (reference value: 1.52 %); format: functional
# [5] = test system: MDA-MB-468; test: Induction of cell cycle arrest in human MDA-MB-468 cells assessed as cell accumulation at G2/M phase at 56 uM incubated for 48 hrs by propidium iodide staining-based flow cytometric analysis (reference value: 26.66 %); format: functional; how it was run: as §1
# [6] = test system: MDA-MB-468; test: Induction of apoptosis in human MDA-MB-468 cells assessed as necrotic cells at 56 uM incubated for 48 hrs by annexin-V-FITC staining based flow cytometric method (reference value: 1.52 %); format: functional
# [7] = test system: MDA-MB-468; test: Induction of apoptosis in human MDA-MB-468 cells assessed as increase in apoptosis incubated for 48 hrs by annexin-V-FITC/PI staining based flow cytometric method; format: functional, cell-based
# [8] = test system: MDA-MB-468; test: Induction of apoptosis in human MDA-MB-468 cells assessed as early apoptotic cells at 56 uM incubated for 48 hrs by annexin-V-FITC staining based flow cytometric method (reference value: 2.00 %); format: functional
# [9] = test system: MDA-MB-468; test: Induction of apoptosis in human MDA-MB-468 cells assessed as live cells at 28 uM incubated for 48 hrs by annexin-V-FITC staining based flow cytometric method (reference value: 98.5 %); format: functional
# [10] = test system: MDA-MB-468; test: Inhibition of hedgehog pathway in human MDA-MB-468 cells assessed as decrease in Smo protein levels in cilia at 28 uM incubated for 24 hrs by immunostaining based confocal microscopic analysis; format: cell-based
# How it was run: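 MDA-MB-468 cells were treated at 28 μM for 24 h with or without SAG. Cilia were immunostained for acetylated α-tubulin and Smo and imaged by confocal microscopy. Comparisons were made against DMSO and against SAG alone.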
# [11] = species on record: Mus musculus; test: Inhibition of SAG-induced hedgehog pathway in mouse NIH/3T3 cells assessed as inhibition of Smo localization to primary cilia pretreated with SAG for 6 hrs followed by incubating for 24 hrs by confocal laser-scanning microscopy; format: cell-based
# How it was run: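 NIH3T3 cells in DMEM + 10% FBS were seeded at 2×10^4 per well on chamber slides for 24 h. They were stimulated with SAG (200 nM) for 6 h, then exposed to compound for 24 h. Cells were fixed in 4% paraformaldehyde and permeabilized with 0.1% Triton. Acetylated α-tubulin and Smo were immunostained and imaged by confocal microscopy.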
# [12] = test system: MDA-MB-468; test: Antiproliferation activity against human MDA-MB-468 cells assessed as reduction in cell viability incubated for 72 hr by MTT assay; format: functional, cell-based; details: MDA-MB-468, 72 h
# How it was run: (§3)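 MTT assay. Cells were plated overnight and exposed to a range of concentrations for 72 h. MTT was then added for 4 h and absorbance read at 570 nm. Inhibition% = [(control − compound)/(control − blank)] × 100. IC50 was fitted from the curves. Mean ± S.D. of 3–5 separate experiments. RPMI 1640 + 10% FBS; MCF10A in DMEM/F12 with 5% horse serum, EGF, hydrocortisone, insulin and cholera toxin.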
# [13] = test system: A549; test: Antiproliferation activity against human A549 cells assessed as reduction in cell viability incubated for 72 hrs by MTT assay; format: functional, cell-based; details: A549, 72 h; how it was run: as §3
# [14] = test system: MDA-MB-468; test: Induction of apoptosis in human MDA-MB-468 cells assessed as late apoptotic cells at 14 uM incubated for 48 hrs by annexin-V-FITC staining based flow cytometric method (reference value: 0.99 %); format: functional
# [15] = biological target: Protein smoothened (Homo sapiens, UniProt Q99835); test: Binding affinity to recombinant human Smo receptor assessed as association rate constant by SPR analysis
# How it was run: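 Surface plasmon resonance with recombinant Smo protein, run in PBS at a flow rate of 2 μL/s and 4 °C. Analytes were injected at 2.5, 5 and 10 μM. The chip was regenerated with 0.5% SDS:glycine-HCl pH 2.0 (1:1). ka, kd, Rmax, KA and KD came from a global fit of the sensorgrams.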
# [16] = test system: MDA-MB-468; test: Induction of apoptosis in human MDA-MB-468 cells assessed as live cells at 14 uM incubated for 48 hrs by annexin-V-FITC staining based flow cytometric method (reference value: 98.5 %); format: functional
# [17] = Inhibition of hedgehog pathway in mouse NIH/3T3 cells harboring GRE-Luc assessed as inhibition of SAG-induced Hh signaling pathway by dual luciferase reporter gene assay; format: cell-based; details: NIH3T3
# How it was run: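 NIH3T3 cells co-transfected with 8×3' Gli-BS-delta51-Luc II firefly reporter and pRL-TK Renilla plasmid; after 24 h treated with compounds plus SAG (pathway activator). Gli luciferase normalized to Renilla (dual-luciferase read-out); IC50 = concentration halving normalized signal; mean ± S.D. of 3–5 separate experiments.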
# [18] = test system: U-251; test: Antiproliferation activity against human U251 cells assessed as reduction in cell viability incubated for 72 hrs by MTT assay; format: functional, cell-based; details: U-251, 72 h; how it was run: as §3
# [19] = test system: MDA-MB-468; test: Induction of apoptosis in human MDA-MB-468 cells assessed as late apoptotic cells at 28 uM incubated for 48 hrs by annexin-V-FITC staining based flow cytometric method (reference value: 0.99 %); format: functional
# [20] = Acute toxicity in Kunming mouse assessed as mortality at 5226 mg/kg, ig observed for 14 days relative to control; format: organism-based; details: in vivo, po, read-out: Activity; how it was run: as §2
# [21] = test system: MDA-MB-468; test: Induction of cell cycle arrest in human MDA-MB-468 cells assessed as cell accumulation at S phase at 56 uM incubated for 48 hrs by propidium iodide staining-based flow cytometric analysis (reference value: 34.20 %); format: functional; how it was run: as §1
# [22] = test system: MDA-MB-231; test: Antiproliferation activity against human MDA-MB-231 cells assessed as reduction in cell viability incubated for 72 hrs measured after 4 hrs by MTT assay; format: functional, cell-based; how it was run: as §3
# Protein smoothened, sequence (Q99835 whole entry): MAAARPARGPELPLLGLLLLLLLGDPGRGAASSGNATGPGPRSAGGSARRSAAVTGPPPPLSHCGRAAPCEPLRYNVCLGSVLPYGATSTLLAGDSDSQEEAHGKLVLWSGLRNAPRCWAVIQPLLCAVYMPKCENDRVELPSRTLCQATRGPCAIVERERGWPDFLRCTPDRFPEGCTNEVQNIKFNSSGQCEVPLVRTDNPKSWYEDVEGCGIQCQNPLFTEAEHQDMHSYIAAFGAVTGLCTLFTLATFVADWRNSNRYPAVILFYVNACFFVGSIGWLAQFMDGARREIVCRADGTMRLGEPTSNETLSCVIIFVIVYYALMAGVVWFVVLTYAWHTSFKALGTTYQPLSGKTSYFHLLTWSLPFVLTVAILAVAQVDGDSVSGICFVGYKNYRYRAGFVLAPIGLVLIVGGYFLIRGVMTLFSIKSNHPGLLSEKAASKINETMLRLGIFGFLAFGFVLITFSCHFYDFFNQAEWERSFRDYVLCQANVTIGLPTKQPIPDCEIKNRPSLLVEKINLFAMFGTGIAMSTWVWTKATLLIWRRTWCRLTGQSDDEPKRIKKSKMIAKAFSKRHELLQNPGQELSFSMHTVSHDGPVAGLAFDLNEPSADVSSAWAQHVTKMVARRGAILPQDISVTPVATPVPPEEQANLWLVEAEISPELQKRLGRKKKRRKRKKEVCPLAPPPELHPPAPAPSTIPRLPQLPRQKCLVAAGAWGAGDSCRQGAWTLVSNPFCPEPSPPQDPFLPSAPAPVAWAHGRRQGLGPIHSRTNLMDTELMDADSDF
compound,measurement,setting,value
O=C(Nc1ccc(Cl)c(-c2nnc3c(Cl)cccn23)c1)c1ccc(Cl)nc1Cl,Activity,[1],86%
same,mortality at 336 h,[2],60%
same,Activity,[3],45%
same,Activity,[4],9.4%
same,Activity,[5],42.57%
same,Activity,[6],9.06%
same,Activity,[7],Dose-dependent effect
same,Activity,[8],6.53%
same,Activity,[9],67.8%
same,inhibition,[10],Active
same,inhibition,[11],Active
same,IC50,[12],28.6 µM
same,IC50,[13],64.9 µM
same,Activity,[14],7.15%
same,Ka,[15],360 M⁻¹ s⁻¹
same,Activity,[16],74.84%
same,IC50,[17],0.09 µM
same,IC50,[18],85.2 µM
same,Activity,[19],14.6%
same,mortality at 336 h,[20],70%
same,Activity,[21],44%
same,IC50,[22],29.5 µM
